According to ChEMBL document CHEMBL1153534, “Design and synthesis of androgen receptor antagonists with bulky side chains for overcoming antiandrogen resistance” (J Med Chem, 2009):
The source made the active and inactive calls. The calls are words filed in the database; no cut-off is given here.

Tests used:
[1] = system: T1, Androgen receptor (Homo sapiens), P10275 [W742C]; assay: Activity in human PC3 cells expressing androgen receptor W741C mutant assessed as ARE-dependent transactivation at 0.1 uM after 24 hrs by luciferase reporter gene assay in absence of DHT; format: cell-based; settings: PC-3
T1 sequence (whole entry): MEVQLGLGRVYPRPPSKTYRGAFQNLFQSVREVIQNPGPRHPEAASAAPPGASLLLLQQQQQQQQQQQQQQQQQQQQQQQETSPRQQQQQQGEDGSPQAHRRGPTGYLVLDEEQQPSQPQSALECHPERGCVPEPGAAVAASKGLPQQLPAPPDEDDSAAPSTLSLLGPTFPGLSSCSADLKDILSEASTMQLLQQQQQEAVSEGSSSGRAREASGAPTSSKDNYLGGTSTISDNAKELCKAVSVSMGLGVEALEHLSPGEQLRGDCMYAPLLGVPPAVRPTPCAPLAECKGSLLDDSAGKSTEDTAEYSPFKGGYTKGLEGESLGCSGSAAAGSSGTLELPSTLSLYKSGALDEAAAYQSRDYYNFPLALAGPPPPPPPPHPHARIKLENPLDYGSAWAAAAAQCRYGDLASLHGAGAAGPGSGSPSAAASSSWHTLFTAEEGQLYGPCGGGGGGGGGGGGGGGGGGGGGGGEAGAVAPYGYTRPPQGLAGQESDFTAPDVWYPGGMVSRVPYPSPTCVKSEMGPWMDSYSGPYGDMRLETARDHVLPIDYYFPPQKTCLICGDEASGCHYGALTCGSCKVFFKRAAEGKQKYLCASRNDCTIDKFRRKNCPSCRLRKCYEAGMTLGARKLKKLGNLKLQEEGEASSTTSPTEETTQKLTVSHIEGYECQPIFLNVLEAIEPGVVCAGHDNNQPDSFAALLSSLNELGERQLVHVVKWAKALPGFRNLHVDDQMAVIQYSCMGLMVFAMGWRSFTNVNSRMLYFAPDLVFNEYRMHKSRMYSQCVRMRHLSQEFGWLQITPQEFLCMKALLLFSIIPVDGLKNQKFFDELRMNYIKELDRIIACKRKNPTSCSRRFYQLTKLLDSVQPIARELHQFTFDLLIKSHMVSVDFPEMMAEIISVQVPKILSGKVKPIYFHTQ
Method in brief: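 PC-3 cells, which lack endogenous AR, transiently transfected with plasmids expressing human AR (WT, T877A, W741C or H874Y) plus an ARE-driven MMTV-luc reporter. Cells were treated with or without 0.1 nM DHT. Firefly luciferase was standardized to a Renilla control and normalized to the 0.1 nM DHT signal. Mean ± sd.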

[2] = biological target: T2, Progesterone receptor (Homo sapiens) (UniProt P06401); assay: Agonist activity at human PR B-form expressed in human PC3 cells assessed as receptor transactivation at 0.1 uM after 24 hrs by luciferase reporter gene assay; format: functional, cell-based; settings: PC-3
T2 sequence (whole entry): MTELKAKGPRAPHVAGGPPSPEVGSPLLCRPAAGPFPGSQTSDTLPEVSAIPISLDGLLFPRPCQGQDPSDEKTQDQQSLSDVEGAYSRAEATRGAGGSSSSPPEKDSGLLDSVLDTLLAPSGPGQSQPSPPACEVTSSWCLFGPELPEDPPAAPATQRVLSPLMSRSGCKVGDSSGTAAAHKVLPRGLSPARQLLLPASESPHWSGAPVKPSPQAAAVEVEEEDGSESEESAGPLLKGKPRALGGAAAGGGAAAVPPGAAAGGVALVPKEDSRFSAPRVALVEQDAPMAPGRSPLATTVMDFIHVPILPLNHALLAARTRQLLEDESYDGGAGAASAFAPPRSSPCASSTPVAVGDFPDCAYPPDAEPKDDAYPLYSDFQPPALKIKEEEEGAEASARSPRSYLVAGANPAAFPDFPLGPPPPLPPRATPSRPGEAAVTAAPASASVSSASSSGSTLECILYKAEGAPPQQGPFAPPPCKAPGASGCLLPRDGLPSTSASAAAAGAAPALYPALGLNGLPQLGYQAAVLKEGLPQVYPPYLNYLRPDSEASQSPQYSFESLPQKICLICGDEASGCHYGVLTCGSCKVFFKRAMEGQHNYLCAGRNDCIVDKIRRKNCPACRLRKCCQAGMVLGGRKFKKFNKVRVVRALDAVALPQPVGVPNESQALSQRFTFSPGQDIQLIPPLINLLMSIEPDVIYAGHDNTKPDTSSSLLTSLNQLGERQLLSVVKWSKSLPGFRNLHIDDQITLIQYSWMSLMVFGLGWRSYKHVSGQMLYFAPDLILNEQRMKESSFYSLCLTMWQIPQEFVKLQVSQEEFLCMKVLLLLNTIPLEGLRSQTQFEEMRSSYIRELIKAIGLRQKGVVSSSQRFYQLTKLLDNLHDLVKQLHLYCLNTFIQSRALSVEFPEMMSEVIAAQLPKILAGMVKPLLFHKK
Method in brief: (§1)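 PC-3 cells carrying a luciferase reporter for transactivation by the human PR B form. Antagonist mode used 10 nM R5020 as the agonist. Agonist mode ran in the absence of R5020. Luciferase read-out.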

[3] = biological target: T2, Progesterone receptor (Homo sapiens); assay: Antagonist activity at human PR B-form expressed in human PC3 cells assessed as inhibition of R5020-induced transactivation at 1 uM after 24 hrs by luciferase reporter gene assay; format: functional, cell-based; settings: PC-3; method in brief: as §1
[4] = Cytotoxicity against human MDA PCa 2b cells after 72 hrs by MTT assay; format: functional, cell-based

- Activity [1]: inactive
- Activity [2]: inactive
- Activity [3]: inactive
SMILES: COc1cc(/C=C(\C(=O)/C=C/C2=C(C)CCCC2(C)C)C(=O)/C=C/c2ccc(O)c(OC)c2)ccc1O
- IC50 [4]: 2500 nM
